Source: PubChem BioAssay (Broad Institute)
FGF22 binding – binders of human FGF22 protein, primary screen, FGF22 synaptogenesis inhibitor project, biophysical, thermal shift, single point; Fibroblast growth factor 22 (Homo sapiens), Q9HCT0; recombinant FGF22 thermal shift, SYPRO orange fluorescence; percent of sucrose octasulfate shift, DMSO zero; activity (Tm shift, normalised), % at 9.99 µM; 340,000 tested, 1.5% active;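 active = mean Tm shift, scaled 0 neutral to 100 positive control, at about 1.3% or above, every replicate too, limit read from the data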
S100A4 MyoIIA – inhibitors of S100A4-myosin IIA peptide binding, primary screen, biochemical, fluorescence polarization, TAMRA-MyoIIA peptide. Protein S100-A4 (Homo sapiens), P26447. inhibition, % at 10.7 µM. 360,000 tested, 0.14% active;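 active = mean inhibition of at least 70% across replicates, with every replicate also reaching that level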
Target sequence (P26447 whole entry, looked up): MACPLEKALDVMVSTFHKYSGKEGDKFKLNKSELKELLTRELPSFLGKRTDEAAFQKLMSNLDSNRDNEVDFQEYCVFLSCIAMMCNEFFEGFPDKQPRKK
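incubation = readout 5 min after mixing, signal stable up to 60 min | system = S100A4 monomer protein | buffer or medium = HEPES pH 7.2 with CaCl2, KCl, NaCl, DTT, Triton | benchmarks = neutral control DMSO, positive control TFP | also added = fluorescent myosin IIA peptide, 5 nM | compound dosing = one concentration per compound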
E-sel inducer – E-selectin induction in HUVECs, primary screen, imaging, HUVEC, immunofluorescence imaging, single point; P16581; normalized: neutral wells 0, TNF-alpha wells 100; activation, % at 7.58 µM; 260,000 tested, 0.37% active; AID 686992, 2013;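 active = mean E-selectin-positive cell signal at least 10% of the positive control, reached in at least 60% of replicates, without over 20% cell loss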
Target sequence (P16581 whole entry, looked up): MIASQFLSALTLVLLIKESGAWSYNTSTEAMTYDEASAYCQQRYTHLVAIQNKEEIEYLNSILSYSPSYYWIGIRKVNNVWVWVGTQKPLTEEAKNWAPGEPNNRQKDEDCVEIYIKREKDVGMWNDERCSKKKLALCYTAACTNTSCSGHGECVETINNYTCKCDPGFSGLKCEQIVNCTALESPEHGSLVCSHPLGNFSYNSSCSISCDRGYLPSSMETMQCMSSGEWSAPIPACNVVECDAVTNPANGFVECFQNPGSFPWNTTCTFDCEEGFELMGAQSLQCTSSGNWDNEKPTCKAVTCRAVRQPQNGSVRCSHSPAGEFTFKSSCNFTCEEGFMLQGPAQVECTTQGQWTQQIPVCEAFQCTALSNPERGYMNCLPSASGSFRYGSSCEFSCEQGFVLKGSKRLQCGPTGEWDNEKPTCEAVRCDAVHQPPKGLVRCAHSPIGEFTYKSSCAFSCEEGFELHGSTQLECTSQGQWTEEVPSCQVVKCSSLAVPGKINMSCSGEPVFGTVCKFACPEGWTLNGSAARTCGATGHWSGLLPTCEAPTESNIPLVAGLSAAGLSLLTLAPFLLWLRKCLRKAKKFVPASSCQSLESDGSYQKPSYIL
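Read-out basis: % PE-positive cells; Test system: HUVEC primary endothelial cells; Technique: immunofluorescence imaging; Dosing: single-point compound dose.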
CFTR F508del cor – F508del CFTR correction, initial screen, CFBE line, single point; CFBE cells, YFP halide quenching; stimulated with forskolin plus potentiator P3; % fluorescence drop versus neutral controls; 350,000 tested, 0.36% active; activity (quench increase), % at 7.58 µM;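 active = mean added fluorescence quench of at least 8% versus neutral control, with both replicates also reaching 8%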;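 also: cells transiently co-express mutant CFTR-F508del with the halide-sensitive YFP; corrector assay measuring rescue of mutant channel to the surface after 24 h compound exposure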
Env fusion inh – inhibitors of HIV-1 Env-driven cell-cell fusion, primary screen, HeLa-JRFL effector, CEM21 target cells, luciferase | inhibition, % at 12.3 µM | 360,000 tested, 1.1% active;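 active = mean replicate inhibition score of at least 50 and every replicate individually at or above 50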
Large screens that a line does not name were inactive; [ ] = another dose, or the depositor's remark. The list is not random: actives were taken first. Their share in the collection is about 2.7%.

COc1cc(OC)cc(C(=O)NCC(=O)OCC(=O)c2ccc3c(c2)-c2ccccc2C3)c1	FGF22 binding 45 (no result: E-sel inducer)
C[C@H](CO)N1C[C@H](C)[C@@H](CN(C)C(=O)Nc2ccc3c(c2)OCO3)Oc2ncc(-c3cccnc3)cc2C1=O	none
C[C@@H]1CN([C@H](C)CO)C(=O)c2cccc(NC(=O)C3CC3)c2O[C@@H]1CN(C)Cc1ccc(C(=O)O)cc1	none
O=C(NC[C@@H]1CC[C@H]2[C@H](CN2Cc2cc(-c3ccccc3)on2)O1)c1ccc2c(c1)OCO2	Env fusion inh 58[16.7 µM] (no result: FGF22 binding, S100A4 MyoIIA, E-sel inducer)
O=S(=O)(c1cccc(Cl)c1)N1[C@@H]2CNC[C@H]1C2c1ccc(-c2cccnc2)cc1 (some centres not stated)	none (no result: Env fusion inh)
CCN(CC)C(C(=O)NC1CCCCC1)c1ccc(C)cc1 (configuration not stated)	FGF22 binding 43 (no result: E-sel inducer)
CN(C)C(=O)C[C@H]1CC[C@H]2[C@@H](COC[C@@H](O)CN2CC2CCOCC2)O1	none (no result: Env fusion inh)
C[C@H](CO)N1C[C@H](C)[C@@H](CN(C)C(=O)c2ccncc2)OCCCC[C@H](C)Oc2ccc(NC(=O)c3ccccc3)cc2C1=O	none
COc1ccc(C2=NN(C(=O)CSc3nnc(C)n3C)C(c3ccco3)C2)cc1 (configuration not stated)	FGF22 binding 43 (no result: E-sel inducer)
C[C@H](CO)N1C[C@H](C)[C@H](CN(C)C(=O)Nc2ccc(F)cc2)OCCCC[C@H](C)Oc2ccc(NC(=O)Nc3ccc(C(F)(F)F)cc3)cc2C1=O	FGF22 binding 1.3
CC(C)CNc1ncnc2[nH]ncc12	FGF22 binding 44 (no result: Env fusion inh)
CO[C@@H]1CN(C)C(=O)c2ccc(NC(C)=O)cc2OC[C@@H](C)N(Cc2cccnc2)C[C@H]1C	none (no result: FGF22 binding, Env fusion inh)
CCN1C(=O)S/C(=C/c2ccc(Sc3nc4ccccc4[nH]3)o2)C1=O	Env fusion inh 62
COc1ccc2c3c([nH]c2c1)[C@H](CO)N(Cc1nccs1)CC31CN(Cc2cccnc2)C1	none (no result: Env fusion inh)
C[C@@H]1CCCCO[C@@H](CN(C)C(=O)Nc2ccc(C(F)(F)F)cc2)[C@H](C)CN([C@H](C)CO)C(=O)c2cc(NS(=O)(=O)c3ccc(F)cc3)ccc2O1	none (no result: E-sel inducer)
COc1ccc(C(=O)NCCC2=CCCCC2)cc1S(=O)(=O)N1CCOCC1	none (no result: E-sel inducer)
Cc1ccc(C(OCC(O)CNC(C)c2ccccc2)c2ccccc2)cc1 (configuration not stated)	none
COc1ccc(S(=O)(=O)Nc2ccc3c(c2)C(=O)N([C@H](C)CO)C[C@@H](C)[C@H](CN(C)Cc2ccncc2)O3)cc1	none (no result: Env fusion inh)
Cc1ccc(S(=O)(=O)N(C)C[C@@H]2Oc3ncc(-c4ccncc4)cc3C(=O)N([C@@H](C)CO)C[C@H]2C)cc1	none
CCC1(C)Cc2ccccc2-c2nc(SC)[nH]c(=O)c21 (configuration not stated)	Env fusion inh 80
CC(CN1CCCCC1)OC(=O)Cc1ccc(Cl)cc1 (configuration not stated)	none (no result: FGF22 binding, S100A4 MyoIIA, E-sel inducer, CFTR F508del cor)
Nc1cc(C(=O)OCC(=O)NCc2ccc(F)cc2)ccc1Cl	FGF22 binding 44.0 (no result: E-sel inducer)
COC(=O)CN(C(=S)Nc1ccc(F)cc1)C1CC(=O)N(c2ccc(OC)cc2)C1=O (configuration not stated)	Env fusion inh 71 (no result: FGF22 binding, S100A4 MyoIIA, E-sel inducer, CFTR F508del cor)
COc1ccc(S(=O)(=O)Nc2ccc3c(c2)C(=O)N([C@H](C)CO)C[C@H](C)[C@@H](CN(C)C(=O)Nc2cccc4ccccc24)O3)cc1	E-sel inducer 64 (no result: Env fusion inh)
CCC1(C)Cc2ccccc2-c2nc(SCC(N)=O)[nH]c(=O)c21 (configuration not stated)	none (no result: E-sel inducer)
O=C1NC(=Nc2ccccc2)S/C1=C\c1cccnc1	none (no result: E-sel inducer)
CCOC(=O)C1C(=O)OC(C)(C)C1C(CC)C(=O)c1c(C)cc(C)cc1C (configuration not stated)	Env fusion inh 76.3 (no result: E-sel inducer)
COCC(=O)Nc1ccc2c(c1)OC[C@@H](C)N(C(=O)Cc1ccccn1)C[C@H](C)[C@@H](OC)CN(C)C2=O	none (no result: Env fusion inh)
O=C(NNC(=O)c1ccc2ccccc2c1)c1cccc(F)c1	none (no result: Env fusion inh)
c1ccc2c(c1)ncn2CCCCOc1ccc2c(c1)CCC2	Env fusion inh 87.7 (no result: FGF22 binding, S100A4 MyoIIA, E-sel inducer, CFTR F508del cor)
COc1ccccc1NS(=O)(=O)c1cc(C(=O)N2CCCCCC2)ccc1C	CFTR F508del cor 18 (no result: Env fusion inh)
COc1cc(C(=O)C(=O)c2cc(OC)c(O)c(OC)c2)cc(OC)c1O	none
N#Cc1c(NC(=O)CSc2nnc(-c3ccncc3)n2CC2CCCO2)sc2c1CCCC2 (configuration not stated)	none (no result: FGF22 binding, S100A4 MyoIIA, E-sel inducer, CFTR F508del cor)
CCCCCn1c(=O)c(C(=O)c2ccccc2)nc2ccccc21	none (no result: FGF22 binding, E-sel inducer, CFTR F508del cor)
COC(=O)CC/C(=N/Nc1ccc(Cl)c(Cl)c1)C(=O)OC	FGF22 binding 43
CCOC(=O)C1(CCOC)CCN(C2C3CC4CC(C3)CC2C4)CC1 (configuration not stated)	FGF22 binding 43
CCCNC(=O)[C@H]1[C@H](CO)[C@H]2Cn3c(cccc3=O)[C@H]2N1C(=O)C1CCCC1	none (no result: Env fusion inh)
O=C(COC(=O)/C=C/c1ccc(F)cc1)Nc1ccc(Cl)cn1	none (no result: E-sel inducer)
O=C(NCC[C@@H]1CC[C@H](NS(=O)(=O)c2ccc(Cl)cc2)[C@@H](CO)O1)Nc1ccc(F)cc1	none (no result: FGF22 binding, Env fusion inh)
CCOC(=O)c1ccc(NC(=O)c2c(NC(=O)CCC(=O)O)sc3c2CCCCC3)cc1	FGF22 binding 43.7 (no result: E-sel inducer, CFTR F508del cor)
COc1ccccc1NC(=O)CCc1c(C)nc2c(-c3ccc(F)cc3)c(C)nn2c1C	Env fusion inh inconclusive
c1ccc(-c2ccccc2OCc2nnc3n2CCC3)cc1	FGF22 binding 43 (no result: E-sel inducer)
CN(C)C(=O)C[C@@H]1C[C@H]2c3cc(NS(=O)(=O)c4ccc(F)cc4)ccc3O[C@H]2[C@H](CO)O1	Env fusion inh 90[16.7 µM] (no result: S100A4 MyoIIA)
O=C(NP(=O)(N1CCCC1)N1CCCC1)C1=C(N2CCOCC2)/C(=C/c2cccc([N+](=O)[O-])c2)CC1	FGF22 binding 44.4 (no result: E-sel inducer)
Cc1cc(N2CCCC2)ccc1NC(=O)COc1cccc(C(F)(F)F)c1	Env fusion inh 59
Cc1cc(Nc2ccc(Cl)cc2)nc(NCc2ccccc2)n1	Env fusion inh 71 (no result: FGF22 binding, S100A4 MyoIIA, E-sel inducer, CFTR F508del cor)
CCCC(=O)Nc1ccc2c(c1)C(=O)N(C)C[C@@H](OC)[C@@H](C)CN(Cc1cccc(F)c1)[C@H](C)CO2	none (no result: Env fusion inh)
CN(C)C(C(=O)NC1CCCCC1)c1ccc(Cl)cc1 (configuration not stated)	none (no result: FGF22 binding, S100A4 MyoIIA, E-sel inducer, CFTR F508del cor)
CN(Cc1ccccc1)C(=O)CN1C(=O)NC2(CCCC2)C1=O	none (no result: E-sel inducer)
O=C(Nc1ccc(Br)cc1F)C1CCCN(S(=O)(=O)c2cnc[nH]2)C1 (configuration not stated)	FGF22 binding 2.0 (no result: E-sel inducer)
O=C(OCc1ccc(Br)cc1)c1cc([N+](=O)[O-])ccc1N1CCOCC1	CFTR F508del cor 8.4
NS(=O)(=O)c1ccc(NNC(=O)c2ccc(Br)o2)c([N+](=O)[O-])c1	CFTR F508del cor 8.0 (no result: Env fusion inh)
O=C(CNC(=O)c1ccccc1)OCC(=O)c1ccccc1Cl	none
Cc1ccc(C(=O)Nc2cccc(S(=O)(=O)N(C)c3ccccc3)c2)o1	none (no result: E-sel inducer)
